Laboratory results taken from ChEMBL document CHEMBL2062373, “Discovery of pyrroloaminopyrazoles as novel PAK inhibitors” (J Med Chem, 2012).
Converted amounts (≈) assume the structure as drawn.

What was measured:
[1] = Aqueous solubility of the compound; format: physicochemical; conditions: buffer
[2] = Octanol/buffer partition coefficient, log D of the compound at pH 7.4; format: physicochemical
[3] = biological target: T1, Cyclin-dependent kinase 2 (Homo sapiens, UniProt P24941)
[4] = biological target: T1, Cyclin-dependent kinase 2; experiment: Inhibition of CDK2 at 1 uM
[5] = biological target: T2, Serine/threonine-protein kinase PAK 4 (Homo sapiens, UniProt O96013); experiment: Inhibition of PAK4-mediated GEF-H1 phosphorylation at Ser810 by cell based assay
[6] = Metabolic stability of the compound in human liver microsomes assessed as compound remaining after 30 mins; format: ADME, Microsome; conditions: read-out: Stability
[7] = Volume of distribution at steady state in rat at 5 mg/kg, iv and 10 mg/kg, po; format: ADME, organism-based; conditions: in vivo, read-out: Vdss
[8] = Efflux ratio of permeability from basolateral to apical side over apical to basolateral side in human Caco2 cells; format: ADME, cell-based; conditions: Caco-2
[9] = Clearance in rat at 5 mg/kg, iv and 10 mg/kg, po; format: ADME, organism-based; conditions: in vivo
[10] = Metabolic stability in human liver microsomes assessed as extraction ratio; format: ADME, Microsome; conditions: read-out: ERH
[11] = Oral bioavailability in rat at 10 mg/kg; format: ADME, organism-based; conditions: in vivo
[12] = Half life in rat at 5 mg/kg, iv and 10 mg/kg, po; format: ADME, organism-based; conditions: in vivo
Mus musculus [13] = experiment: Down regulation of GEF-H1 phosphorylation in human HCT116 cells xenografted in mouse tumor at 80 mg/kg/day, sc administered via continuous infusion measured after 18 hrs; format: functional, HCT-116; conditions: route subcutaneous
In short: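 Tumour-bearing mice received drug by continuous infusion from an implanted subcutaneous pump at 80 mg/kg/day. Tumours were taken at 18 h and pGEF-H1 levels were measured. Downregulation is expressed as percent reduction.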

[14] = biological target: T2, Serine/threonine-protein kinase PAK 4; experiment: Inhibition of PAK4
[15] = Antitumor activity against human M24 cells xenografted in mouse assessed as tumor growth inhibition at 7.5 mg/kg, po BID for 15 days; format: functional; conditions: M24, 360 h, read-out: TGI
[16] = biological target: T3, Lymphokine-activated killer T-cell-originated protein kinase (Homo sapiens) (UniProt Q96KB5); experiment: Inhibition of PBK at 1000 nM
T3 sequence (whole entry): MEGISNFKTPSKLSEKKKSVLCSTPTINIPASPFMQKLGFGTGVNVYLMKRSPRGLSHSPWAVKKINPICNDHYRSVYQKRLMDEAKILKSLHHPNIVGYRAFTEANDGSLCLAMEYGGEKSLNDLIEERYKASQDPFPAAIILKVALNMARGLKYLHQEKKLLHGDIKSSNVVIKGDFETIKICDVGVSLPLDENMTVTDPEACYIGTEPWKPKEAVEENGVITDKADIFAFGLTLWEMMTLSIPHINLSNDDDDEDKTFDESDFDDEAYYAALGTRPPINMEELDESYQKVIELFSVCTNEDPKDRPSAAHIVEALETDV

[17] = biological target: Cyclin-dependent kinase 7 (Homo sapiens) (UniProt P50613); experiment: Inhibition of cdk7 at 1000 nM
[18] = biological target: Mitogen-activated protein kinase 1 (Homo sapiens, UniProt P28482); experiment: Inhibition of Erk2 at 1000 nM
[19] = biological target: AMP-activated protein kinase, AMPK (Homo sapiens) (UniProt P54646+O43741+P54619+Q9UGJ0+Q9Y478+Q13131+Q9UGI9); experiment: Inhibition of AMPK at 1000 nM; format: protein-complex assay
Homo sapiens [20] = species on record: Homo sapiens; experiment: Inhibition of PKA at 1000 nM
Homo sapiens [21] = species on record: Homo sapiens; experiment: Inhibition of RSK at 1000 nM
Mus musculus [22] = experiment: Free dug level in mouse xenografted with human M24 cells at 15 mg/kg, po BID for 15 days; format: ADME, organism-based; parameters: dose 15 mg/kg, route oral; conditions: in vivo, 360 h
In short: (§1)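 The read-out is free drug exposure, reported as unbound average concentration (free Cave) in nM. It was obtained from mice dosed orally at the stated regimen, sid or bid, during the xenograft efficacy study.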

[23] = Antitumor activity against human M24 cells xenografted in mouse assessed as tumor growth inhibition at 15 mg/kg, po BID for 15 days; format: functional; conditions: M24, 360 h, read-out: TGI
Mus musculus [24] = experiment: Free dug level in mouse xenografted with human M24 cells at 7.5 mg/kg, po BID for 15 days; format: ADME, organism-based; parameters: dose 7.5 mg/kg, route oral; conditions: in vivo, 360 h; in short: as §1
[25] = biological target: Glycogen synthase kinase-3 beta (Homo sapiens, UniProt P49841); experiment: Inhibition of GSK3beta at 1000 nM
[26] = biological target: Serine/threonine-protein kinase MARK1 (Homo sapiens, UniProt Q9P0L2); experiment: Inhibition of MARK at 1000 nM
[27] = biological target: Serine/threonine-protein kinase 26 (Homo sapiens) (UniProt Q9P289); experiment: Inhibition of MST4 at 1000 nM
Mus musculus [28] = experiment: Free dug level in mouse xenografted with human HCT116 cells at 25 mg/kg, po BID for 15 days; format: ADME, organism-based, HCT-116; parameters: dose 25 mg/kg, route oral; conditions: in vivo, 360 h; in short: as §1
Mus musculus [29] = experiment: Free dug level in mouse xenografted with human HCT116 cells at 50 mg/kg, po SID for 15 days; format: ADME, organism-based, HCT-116; parameters: dose 50 mg/kg, route oral; conditions: in vivo, 360 h; in short: as §1
HCT-116 [30] = experiment: Antitumor activity against human HCT116 cells xenografted in mouse assessed as tumor growth inhibition at 50 mg/kg, po SID for 15 days; format: functional; conditions: HCT-116, 360 h, read-out: TGI
HCT-116 [31] = experiment: Antitumor activity against human HCT116 cells xenografted in mouse assessed as tumor growth inhibition at 25 mg/kg, po BID for 15 days; format: functional; conditions: HCT-116, 360 h, read-out: TGI

T2 sequence (O96013 whole entry): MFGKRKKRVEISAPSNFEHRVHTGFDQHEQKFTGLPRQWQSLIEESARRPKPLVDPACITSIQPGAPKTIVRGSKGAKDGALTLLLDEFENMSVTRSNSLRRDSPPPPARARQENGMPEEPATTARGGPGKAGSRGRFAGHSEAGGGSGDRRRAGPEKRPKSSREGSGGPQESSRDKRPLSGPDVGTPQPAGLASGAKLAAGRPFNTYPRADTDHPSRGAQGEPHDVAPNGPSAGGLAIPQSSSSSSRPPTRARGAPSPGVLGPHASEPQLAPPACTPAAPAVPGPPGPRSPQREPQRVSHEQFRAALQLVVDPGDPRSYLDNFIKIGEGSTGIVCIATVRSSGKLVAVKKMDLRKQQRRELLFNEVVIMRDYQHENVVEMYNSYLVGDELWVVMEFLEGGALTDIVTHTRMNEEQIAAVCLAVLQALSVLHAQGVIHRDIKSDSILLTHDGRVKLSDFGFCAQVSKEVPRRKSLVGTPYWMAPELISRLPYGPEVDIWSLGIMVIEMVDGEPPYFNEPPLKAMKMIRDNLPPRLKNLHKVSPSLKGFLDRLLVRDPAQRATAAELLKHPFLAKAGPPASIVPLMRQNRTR
Sequence of Serine/threonine-protein kinase MARK1 (Q9P0L2 whole entry, looked up): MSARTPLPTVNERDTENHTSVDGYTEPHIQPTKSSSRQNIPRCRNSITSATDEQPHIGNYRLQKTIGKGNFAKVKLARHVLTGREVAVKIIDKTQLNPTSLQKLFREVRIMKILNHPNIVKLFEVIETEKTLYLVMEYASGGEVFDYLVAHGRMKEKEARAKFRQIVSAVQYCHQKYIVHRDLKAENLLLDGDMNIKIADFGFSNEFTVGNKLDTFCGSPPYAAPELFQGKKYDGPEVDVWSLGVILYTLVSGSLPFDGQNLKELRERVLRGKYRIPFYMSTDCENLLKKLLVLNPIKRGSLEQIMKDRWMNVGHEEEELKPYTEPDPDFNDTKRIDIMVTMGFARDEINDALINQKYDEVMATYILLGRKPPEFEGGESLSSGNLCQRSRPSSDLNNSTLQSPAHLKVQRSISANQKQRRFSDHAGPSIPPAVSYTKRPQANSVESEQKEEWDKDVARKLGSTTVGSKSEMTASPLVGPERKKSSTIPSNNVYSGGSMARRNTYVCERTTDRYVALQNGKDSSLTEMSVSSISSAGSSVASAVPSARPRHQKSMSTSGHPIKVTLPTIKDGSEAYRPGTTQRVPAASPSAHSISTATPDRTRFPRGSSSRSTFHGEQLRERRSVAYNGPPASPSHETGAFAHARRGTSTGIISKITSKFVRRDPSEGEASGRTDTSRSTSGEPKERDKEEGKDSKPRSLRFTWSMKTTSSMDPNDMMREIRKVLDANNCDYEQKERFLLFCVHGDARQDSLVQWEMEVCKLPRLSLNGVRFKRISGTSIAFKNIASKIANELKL
Sequence of Mitogen-activated protein kinase 1 (P28482 whole entry): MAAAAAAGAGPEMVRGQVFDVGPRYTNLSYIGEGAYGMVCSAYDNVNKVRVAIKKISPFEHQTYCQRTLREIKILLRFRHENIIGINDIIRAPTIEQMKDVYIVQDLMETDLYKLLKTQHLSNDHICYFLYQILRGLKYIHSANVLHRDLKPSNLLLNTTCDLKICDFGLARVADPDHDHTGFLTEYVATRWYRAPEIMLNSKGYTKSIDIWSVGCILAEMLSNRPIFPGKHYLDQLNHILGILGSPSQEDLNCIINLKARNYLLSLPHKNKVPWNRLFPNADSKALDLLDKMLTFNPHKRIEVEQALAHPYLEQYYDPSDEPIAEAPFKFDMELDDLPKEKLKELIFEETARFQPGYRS
Sequence of Serine/threonine-protein kinase 26 (Homo sapiens) (Q9P289 2-416 limits assumed): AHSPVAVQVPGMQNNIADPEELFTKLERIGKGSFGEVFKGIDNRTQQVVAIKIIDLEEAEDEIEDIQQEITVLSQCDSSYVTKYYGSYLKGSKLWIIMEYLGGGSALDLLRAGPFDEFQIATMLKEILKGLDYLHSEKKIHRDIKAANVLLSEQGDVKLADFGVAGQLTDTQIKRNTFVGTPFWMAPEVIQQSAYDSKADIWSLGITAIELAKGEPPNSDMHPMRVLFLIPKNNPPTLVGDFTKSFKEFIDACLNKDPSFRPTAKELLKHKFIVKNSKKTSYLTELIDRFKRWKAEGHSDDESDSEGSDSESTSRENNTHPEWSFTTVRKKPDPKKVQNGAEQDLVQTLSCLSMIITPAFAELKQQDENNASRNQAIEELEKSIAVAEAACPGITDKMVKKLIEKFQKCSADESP
Sequence of Cyclin-dependent kinase 7 (Homo sapiens) (P50613 whole entry): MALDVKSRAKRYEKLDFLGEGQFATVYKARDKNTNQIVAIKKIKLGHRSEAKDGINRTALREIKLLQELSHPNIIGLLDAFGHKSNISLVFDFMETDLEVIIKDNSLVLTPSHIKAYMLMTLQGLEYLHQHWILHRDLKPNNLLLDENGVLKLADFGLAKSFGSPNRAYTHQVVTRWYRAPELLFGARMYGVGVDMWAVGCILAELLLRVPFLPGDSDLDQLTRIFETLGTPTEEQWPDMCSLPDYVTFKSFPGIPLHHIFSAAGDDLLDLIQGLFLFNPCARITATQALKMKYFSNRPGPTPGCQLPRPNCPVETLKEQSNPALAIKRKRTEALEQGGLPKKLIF
Sequence of Glycogen synthase kinase-3 beta (P49841 whole entry, looked up): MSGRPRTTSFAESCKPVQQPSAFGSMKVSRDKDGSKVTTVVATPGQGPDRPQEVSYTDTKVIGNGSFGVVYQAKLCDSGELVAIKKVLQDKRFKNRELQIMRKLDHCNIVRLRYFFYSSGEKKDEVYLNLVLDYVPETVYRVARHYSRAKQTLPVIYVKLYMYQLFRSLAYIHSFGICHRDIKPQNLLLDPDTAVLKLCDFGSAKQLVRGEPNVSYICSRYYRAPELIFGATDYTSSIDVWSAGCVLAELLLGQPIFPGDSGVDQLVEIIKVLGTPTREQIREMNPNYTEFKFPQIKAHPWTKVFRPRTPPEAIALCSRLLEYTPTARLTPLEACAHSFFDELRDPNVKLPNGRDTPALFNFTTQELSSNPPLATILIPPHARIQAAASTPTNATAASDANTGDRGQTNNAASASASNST

| Compound | logD [2] | EC50 ([5]; read-out: EC50) [nM] | Vd [7] [L/kg] | efflux ratio [8] | clearance [9] [mL/min/kg] | hepatic extraction ratio [10] | bioavailability [11] [%] | half-life [12] [h] | Ki [14] [nM] | other results |
| --- | --- | --- | --- | --- | --- | --- | --- | --- | --- | --- |
| CN1CCN(C(=O)N2Cc3c(NC(=O)c4cccc(Oc5ccccc5)c4)n[nH]c3C2(C)C)[C@@H](Cc2ccccc2)C1 | 5.45 | 810 |  |  |  |  |  |  |  | inhibition [4]: 20%; remaining at 0.5 h [6]: 2% |
| CN(C)C[C@@H](OC(=O)N1Cc2c(NC(=O)C3CCCCO3)n[nH]c2C1(C)C)c1ccccc1 (mixture of isomers) | 2.48 |  |  | 3.6 |  | 1 |  |  |  |  |
| CN(C)C[C@@H](OC(=O)N1Cc2c(NC(=O)C(C)(C)C(F)(F)F)n[nH]c2C1(C)C)c1ccccc1 | 1.61 | 1 | 4.3 |  | 37 | 0.55 | 45 | 1.3 |  | inhibition in vivo at 7.5 mg/kg [15]: 67%; inhibition [16]: > 70%; inhibition [17]: > 70%; inhibition [18]: > 70%; inhibition [19]: > 70%; inhibition (Homo sapiens [20]): > 70%; inhibition (Homo sapiens [21]): > 70%; Drug uptake(free) (Mus musculus [22]): 31 nM; inhibition in vivo at 15 mg/kg [23]: 87%; Drug uptake(free) (Mus musculus [24]): 13.9 nM; inhibition [25]: > 70%; inhibition [26]: > 70%; inhibition [27]: > 70% |
| CN(C)C[C@@H](NC(=O)N1Cc2c(NC(=O)c3ccccc3F)n[nH]c2C1(C)C)c1ccccc1 | 2.33 |  |  | 231 |  | 0.38 |  |  |  |  |
| CN(C)C[C@@H](OC(=O)N1Cc2c(NC(=O)C3(C(F)(F)F)CC3)n[nH]c2C1(C)C)c1ccccc1 | 1.5 | 7 | 2.8 |  | 24.1 | 0.42 | 46 | 1.5 |  |  |
| CN(C)C[C@@H](NC(=O)c1ccc2[nH]nc(-c3nc4ccc(NCc5ccc(-c6ccccn6)cc5)cc4[nH]3)c2c1)c1ccccc1 |  |  |  |  |  |  |  |  | 2.8 |  |
| CN1CCN(C(=O)N2Cc3c(n[nH]c3NC(=O)c3ccccc3)C2(C)C)C(c2ccccc2)C1 (stereo unspecified) | 3.2 | 21 |  | 187 |  | 0.7 |  |  | 207 |  |
| CN(C)C[C@@H](NC(=O)c1ccc2[nH]nc(-c3nc4ccccc4[nH]3)c2c1)c1ccccc1 | 3.6 | 12.6 |  |  |  |  |  |  | 6 |  |
| CN(C)C[C@@H](OC(=O)N1Cc2c(NC(=O)C3(C(F)(F)F)CCC3)n[nH]c2C1(C)C)c1ccccc1 | 1.6 | < 1 |  |  |  | 0.6 |  |  |  |  |

Second part, led by results:

| logD [2] | EC50 ([5]; read-out: EC50) [nM] | Vd [7] [L/kg] | efflux ratio [8] | clearance [9] [mL/min/kg] | hepatic extraction ratio [10] | bioavailability [11] [%] | half-life [12] [h] | Ki [14] [nM] | Compound | other results |
| --- | --- | --- | --- | --- | --- | --- | --- | --- | --- | --- |
| 2.66 |  |  |  |  |  |  |  |  | CN(C)C[C@@H](OC(=O)N1Cc2c(NC(=O)c3ccccc3)n[nH]c2C1(C)C)c1ccccc1 | solubility [1]: 434 µM (≈ 194 µg/mL); Ki [3]: 2000 nM |
| 2.23 |  | 4.8 | 1.61 | 146 | 0.67 | 2 | 0.7 |  | CN(C)C[C@@H](OC(=O)N1Cc2c(NC(=O)c3ccccn3)n[nH]c2C1(C)C)c1ccccc1 |  |
| 1.77 |  |  | 326 |  | 0.39 |  |  | 30 | CN(C)C[C@@H](NC(=O)N1Cc2c(NC(=O)c3ccccc3)n[nH]c2C1(C)C)c1ccccc1 | solubility [1]: 395 µM (≈ 176 µg/mL); Activity (Mus musculus [13]): 61%; Ki [3]: 1800 nM |
| 2.08 |  | 2.2 | 8.7 | 69 | 0.4 | 20 | 0.5 |  | CN(C)C[C@@H](OC(=O)N1Cc2c(NC(=O)C3CCCO3)n[nH]c2C1(C)C)c1ccccc1 (mixture of isomers) |  |
| 2.68 |  |  | 53.6 |  | 0.5 |  |  |  | CN(C)C[C@H](c1ccccc1)N(C)C(=O)N1Cc2c(NC(=O)c3ccccc3)n[nH]c2C1(C)C | EC50 [5]: Not Active |
| 2.79 | 9 | 6.1 | 7 | 98 | 0.7 | 9 | 1.1 | 13 | CN(C)C[C@@H](OC(=O)N1Cc2c(NC(=O)c3ccc(F)cc3)n[nH]c2C1(C)C)c1ccccc1 | Drug uptake(free) (Mus musculus [28]): 25 nM; Drug uptake(free) (Mus musculus [29]): 70 nM; solubility [1]: 404 µM (≈ 188 µg/mL); inhibition in vivo at 50 mg/kg (HCT-116 [30]): 12%; inhibition in vivo at 25 mg/kg (HCT-116 [31]): 61%; Ki [3]: 1160 nM |
| 2.68 | 15 |  | 1.17 |  | 0.9 |  |  |  | CN(C)C[C@@H](OC(=O)N1Cc2c(NC(=O)c3ccc(F)cc3F)n[nH]c2C1(C)C)c1ccccc1 |  |
